Measurements: ChEMBL document CHEMBL2074473, “Inhibitory effect of a bitter melon extract on the P-glycoprotein activity in intestinal Caco-2 cells” (Br J Pharmacol, 2004)

Legend:
[1] = molecular target: T1, ATP-dependent translocase ABCB1 (Homo sapiens, UniProt P08183); test: TP_TRANSPORTER: Daunomycin accumulation in Caco-2 cells; type: functional, cell-based
In short: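 Caco-2 monolayers (passages 40–66) grown 14 days on collagen-coated 24-well plates. After two PBS washes and equilibration in HBSS with 4 mM bicarbonate and 10 mM HEPES, pH 7.4, cells were incubated with 40 nM [3H]-daunomycin ± sample for 2 h at 37°C. Ice-cold PBS/0.05% azide washes, Triton X-100 lysis, scintillation counting. Expressed as % of control, mean±s.d., n=3.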

[2] = molecular target: T1, ATP-dependent translocase ABCB1; test: TP_TRANSPORTER: Rhodamine 123 accumulation in Caco-2 cells; type: functional, cell-based
In short: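 Caco-2 monolayers (passages 40–66) grown 14 days on collagen-coated 24-well plates. Cells were equilibrated in HBSS with 4 mM bicarbonate and 10 mM HEPES, pH 7.4, then exposed to 15 μM rhodamine-123 ± sample (2 mg ml−1 extracts) for 2 h at 37°C. After ice-cold PBS/0.05% azide washes, fluorescence was read at ex 485/em 544 nm. Expressed as % of control, mean±s.d., n=4.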

T1 sequence (P08183 whole entry): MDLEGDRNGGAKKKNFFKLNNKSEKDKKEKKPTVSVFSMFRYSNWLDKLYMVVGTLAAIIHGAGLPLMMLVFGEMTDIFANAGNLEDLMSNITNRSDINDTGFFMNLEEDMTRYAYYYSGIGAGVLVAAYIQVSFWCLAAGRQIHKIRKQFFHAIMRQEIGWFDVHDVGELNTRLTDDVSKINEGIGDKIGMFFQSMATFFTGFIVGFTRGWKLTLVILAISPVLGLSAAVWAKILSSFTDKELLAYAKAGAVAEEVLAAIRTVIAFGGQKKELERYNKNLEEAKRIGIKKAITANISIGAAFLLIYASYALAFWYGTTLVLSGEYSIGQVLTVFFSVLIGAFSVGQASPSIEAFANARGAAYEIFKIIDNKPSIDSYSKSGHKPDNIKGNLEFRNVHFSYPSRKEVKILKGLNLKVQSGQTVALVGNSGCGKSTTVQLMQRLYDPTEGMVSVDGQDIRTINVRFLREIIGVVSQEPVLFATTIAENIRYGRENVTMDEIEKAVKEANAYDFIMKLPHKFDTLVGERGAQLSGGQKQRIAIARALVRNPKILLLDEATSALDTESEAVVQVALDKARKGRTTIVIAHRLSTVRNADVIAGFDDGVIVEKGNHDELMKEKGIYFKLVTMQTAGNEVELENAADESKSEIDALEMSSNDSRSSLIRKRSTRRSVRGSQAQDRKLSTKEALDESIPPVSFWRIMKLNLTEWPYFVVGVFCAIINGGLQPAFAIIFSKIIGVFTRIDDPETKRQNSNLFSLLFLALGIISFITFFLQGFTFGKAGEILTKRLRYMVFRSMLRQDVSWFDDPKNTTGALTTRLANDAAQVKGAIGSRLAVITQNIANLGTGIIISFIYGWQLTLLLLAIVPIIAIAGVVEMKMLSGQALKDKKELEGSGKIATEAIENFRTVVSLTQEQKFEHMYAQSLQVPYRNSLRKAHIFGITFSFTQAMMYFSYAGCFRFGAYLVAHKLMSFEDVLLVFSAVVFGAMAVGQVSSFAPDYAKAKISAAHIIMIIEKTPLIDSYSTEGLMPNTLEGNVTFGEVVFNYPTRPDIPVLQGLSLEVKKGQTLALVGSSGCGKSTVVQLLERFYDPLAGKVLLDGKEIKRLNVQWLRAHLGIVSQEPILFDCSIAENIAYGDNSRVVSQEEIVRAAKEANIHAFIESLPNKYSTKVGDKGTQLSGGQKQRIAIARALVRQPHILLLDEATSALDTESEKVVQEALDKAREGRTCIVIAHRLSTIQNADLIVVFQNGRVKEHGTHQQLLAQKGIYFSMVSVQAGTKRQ

Row | Activity [1] | Activity [2] | Molecule
1 | is not an inhibitor [-] |  | CCCCCCCCCCCCCCCC(=O)OCC(CO)OC(=O)CCCCCCCCCCCCCCC (stereo unspecified) [1,2-Dipalmitin]
2 | inhibitor [+] |  | CCCCCCCCCCCCCC(=O)OCC(O)CO (stereo unspecified)
3 | inhibitor [+] |  | CCCCCCCCCCCCCCCCCC(=O)OCC(O)CO (stereo unspecified) [GLYCERYL MONOSTEARATE]
4 | is not an inhibitor [-] |  | CCCCCCCCCCCCCCCC(=O)O [PALMITIC ACID]
5 | is not an inhibitor [-] |  | CCCCCCCCCCCCCCCC(=O)OCC(COC(=O)CCCCCCCCCCCCCCC)OC(=O)CCCCCCCCCCCCCCC [TRIPALMITIN]
6 | inhibitor [+] |  | CCCCCCCCCCCC(=O)OCC(O)CO (stereo unspecified) [GLYCEROL MONOLAURATE]
7 | is not an inhibitor [-] |  | CCCCCCCCCCCCCCCC(=O)O.OCC(O)CO [PALMITIC ACID + GLYCEROL]
8 | inhibitor [+] |  | CCCCCCCCCC(=O)OCC(O)CO (stereo unspecified) [MONOCTANOIN COMPONENT B]
9 | inhibitor [+] |  | CCCCCCCCCCCCCCCC(=O)OCC(O)CO (stereo unspecified) [1-Monopalmitin]
10 | inhibitor [+] |  | CCCCCCCC(=O)OCC(O)CO (stereo unspecified) [MONOCTANOIN COMPONENT A]
11 |  | inhibitor [+] | BITTER MELON
12 | inhibitor [+] |  | CCCCC/C=C/C/C=C/CCCCCCCC(=O)OCC(O)CO (stereo unspecified) [1-Monolinolein]
13 | is not an inhibitor [-] |  | CCCCCCCCCCCCCCCC(=O)OCC(O)COC(=O)CCCCCCCCCCCCCCC [1,3-Dipalmitin]
14 | inhibitor [+] |  | CC/C=C/C/C=C/C/C=C/CCCCCCCC(=O)OCC(O)CO (stereo unspecified) [1-Monolinolenin]
15 | is not an inhibitor [-] |  | OCC(O)CO [GLYCERIN]
16 | inhibitor [+] |  | CCCCCC/C=C\CCCCCCCC(=O)OCC(O)CO (stereo unspecified) [1-Monopalmitolein]
